The text below walks through data of publication PMC5352298 (Pharmacological research, 2016).

Where two headings read alike, the source gives them in different places.

For series [1], the system named is mice (carrageenan induced paw edema). The series can be described thus: Carrageenan induced paw edema. The format is in vivo, mouse. The gist of the method:
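Male CF-1 mice (20–35 g), n=5 per group. Test compound, ibuprofen (100 mg/kg, positive control) or MC vehicle given i.p. 2 h before intraplantar 25 μl λ-carrageenan; an MC/saline group also included. Both paws measured by caliper at baseline and 0.5, 1, 2, 3, 4, 6, 8 and 24 h. % edema = thickness/baseline. Mean ± s.e.m.; Tukey test.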
(Carrageenan injected into the paw causes an acute inflammation.)

In series [2] the test system is mice (acetic-acid induced abdominal constriction). The conditions noted are these: cited from earlier work.
In series [3] the test system is rats with SNL neuropathy. The series can be described thus: Spinal nerve ligation. The format is in vivo. The following applies: rat. The gist of the method:
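Rats with pre-surgery threshold >15 g underwent L5–L6 spinal nerve ligation under ketamine/xylazine. Test compound at 40, 60 or 80 mg/kg i.p., MC vehicle, or MTMCD positive control, given 7, 14 and 21 days post-surgery. Latin-square design; experimenter blinded. Nine von Frey filaments (0.6–26 g); protected = no response to 15 g. TPE = earliest time of highest mean threshold.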

Series [4] deals with mice (formalin-induced paw licking). The series can be described thus: Formalin test. The format is in vivo, mouse. The following applies: for reduction of licking-time AUC vs control, acute phase: acute phase 0–10 min; for reduction of licking-time AUC vs control, inflammatory phase: inflammatory phase 10–40 min; for ID50 (dose reducing the nociceptive response by 50% compared to control), acute phase / ID50 (dose reducing the nociceptive response by 50% compared to control), inflammatory phase: i.p.

Series [5] has as its system mice (carrageenan induced heat hyperalgesia). Briefly: Carrageenan test, heat hyperalgesia. The format is in vivo, mouse. The following applies: for paw thickness an hour following administration: carrageenan injected paw. The gist of the method:
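Mice acclimated 1 h on a 30°C plate, then 25 μl carrageenan (20 mg/ml in saline) s.c. into left hind plantar paw. Test compound (10–70 mg/kg), VPA (100 mg/kg) or 0.5% MC given i.p. 15 min before testing at 3 h; Sal/MC and Carr/MC controls; blinded. Radiant heat (35% intensity): flinch latency, mean of two readings 5 min apart, ipsilateral minus contralateral.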

In series [6] the test system is mice (acetic-acid induced abdominal constriction). Briefly: Acetic acid-induced abdominal constriction. The format is in vivo, mouse. The conditions noted are these: for protective index (PI), writhing test: TD50 vs ED50. (In general: In writhing tests, fewer writhes than in controls are read as antinociception.)
A further series deals with rat sciatic nerve. Briefly: Sciatic nerve compound action potential. The conditions noted are these: 40 Hz.
Series [7] is described as follows: Pharmacokinetic study in mice. The conditions noted are these: 80 mg/kg i.p. The format is in vivo, mouse. The method, boiled down:
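Mice dosed 80 mg/kg i.p. (suspension in 0.5% MC), 4 per time point. Aortic blood collected after sacrifice at 0.25, 0.5, 1, 1.5, 2, 2.5 and 4 h. Heparinised plasma (3000g, 10 min) stored at −80°C. Chloroform extraction with N-methyl VCD internal standard, then GC/MS. Non-compartmental analysis: Cmax observed; CL/F = Dose/AUC; V/F = CL/F ÷ terminal slope.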

Series [8] is described as follows: Pharmacokinetic study in rats. The format is in vivo, rat. The following applies: 80 mg/kg i.p. The method, boiled down: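 Rats given 80 mg/kg i.p. in 0.5% MC, four animals per time point. Cardiac-puncture blood (5 ml) taken at sacrifice at 0.25, 0.5, 1, 1.5, 2 and 4 h. Plasma (3000g, 10 min) held at −80°C, chloroform-extracted with N-methyl VCD internal standard and assayed by GC/MS. Non-compartmental: observed Cmax, CL/F = Dose/AUC, V/F = CL/F divided by terminal slope.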

The conditions of series [9]: rats, 60 mg/kg, multisol solution, previous study; cited from earlier work.
For series [10], the system named is rats with SNL neuropathy. The conditions noted are these: rat, same paradigm; cited from earlier work.
A further series deals with mice. The following applies: mouse, in vivo, ip; cited from earlier work.
Series [11] relates to mice (formalin-induced paw licking). The following applies: same test; cited from earlier work.
Setting [12] is: sedation for the first 15 minutes after dosing.

`CC(C)Cc1ccc(C(C)C(=O)O)cc1` (stereo not drawn) [Ibuprofen, reference compound]: the “percent paw thickness following carrageenan injection” value in series [1] (100 mg/kg i.p., significant after 4 hours (p<0.05)) was “decreased percent paw thickness”. For the same molecule, the “ED50 in the writhing model” value in [2] is listed as 33 mg/kg.

On to `CNC(=O)CC1C(C)(C)C1(C)C` [MTMCD, N-methyl tetramethylcyclopropyl acetamide, reference compound], for which the “antiallodynic effect vs MC (positive control)” value with rats with SNL neuropathy [3] (80 mg/kg i.p.) is “antiallodynic effect significantly different than MC”.

For `CCCC(C(N)=O)C(C)CC` (stereo not drawn) [SPD, sec-Butylpropylacetamide], the “tactile allodynia compared to control” value with rats with SNL neuropathy [3] (60 and 80 mg/kg i.p., p<0.05) is on record as “significantly reduced tactile allodynia”. Further, the “time to peak antiallodynic effect (TPE)” value in the series with rats with SNL neuropathy [3] (i.p.) is on record as 60 min. The “ED50 (antiallodynic, SNL model)” value in the series on rats with SNL neuropathy [3] (i.p., at TPE (60 min), 95% CI of 9–61 mg/kg) was found to be 49 mg/kg. For the same molecule, in [4] (mice), the “potency (effective dose) in the formalin test” value (shortened to “potency (effective dose)”) is recorded as 70 mg/kg; the “ID50 (dose reducing the nociceptive response by 50% compared to control), acute phase” value is recorded as 39 mg/kg; the “ID50 (dose reducing the nociceptive response by 50% compared to control), inflammatory phase” value was 40 mg/kg. In series [4] (mice, 70 mg/kg i.p.), the “reduction of licking-time AUC vs control, acute phase” value amounted to 55% and the “reduction of licking-time AUC vs control, inflammatory phase” value is reported as 74%. In addition, the “protective index (PI), formalin test” value in series [4] (ratio between ID50 and TD50, TD50 from White et al., 2012) was determined as 2.2. Moreover, in [5] (70 mg/kg i.p.), the “heat hyperalgesia, normalized mean withdrawal time vs Carr/MC” value was “statistically different from the Carr/MC group”. The “paw thickness an hour following administration” value in series [5] is recorded as “Neither SPD nor VPA decreased paw thickness”. The “ED50 in the carrageenan model (heat hyperalgesia)” value in [5] (i.p., at TPE, 95% CI 29.3–110) is reported as 49 mg/kg. For the same molecule, in series [1] (70 mg/kg i.p.), the “percent paw thickness up to 24 hours following carrageenan injection” value is given as “did not decrease percent paw thickness”. In [6], the “protective index (PI), writhing test” value stood at 2.2. For the same molecule, the “mean number of writhes” value in series [6] (mice, 30, 50 and 70 mg/kg i.p., p<0.001) is “significantly reduced”. Further, the “dose of maximum efficacy in the writhing test” value in [6] (mice, i.p.) was found to be 30 mg/kg. Further, the “ED50 in the writhing test” value in series [6] (mice, i.p., 95% CI 24.3–67 mg/kg (SPD), 18–61mg/kg (VPA)) was 40 mg/kg. The “ratio between last and first CAP (Δf), phasic stimulation” value in the series with rat sciatic nerve (3mM, baseline 96.5%) is given as 96%. Also, in the series on rat sciatic nerve (3mM, baseline 100%), the “PAR of the first and last CAP normalized to baseline, phasic stimulation” value came to 90%. Also, in series [7], the CL/F was 28.3 mL/min/kg, the “peak plasma concentration (Cmax)” value amounted to 77.2 µg/mL and the volume of distribution was found to be 0.9 L/kg. Further, in [7] (setting [12]), the signs of toxicity entry is “not associated with any signs of toxicity except sedation”. In series [8], the CL/F turned out to be 15 mL/min/kg, the “peak plasma concentration (Cmax)” value was determined as 66.2 µg/mL and the volume of distribution worked out at 1.1 L/kg. Further, the signs of toxicity result in series [8] (setting [12]) is given as “not associated with any signs of toxicity except sedation”. Also, the CL/F in series [9] was 1.9.

The ED50 is the dose that gives a 50% effect, or the effect in half of the subjects. Regarding `CCCC(CCC)C(=O)O` [VPA, valproic acid, reference compound], in series [4] (mice, 70 mg/kg i.p.), the licking time entry is given as “unable to reduce the licking time significantly”. Besides, the licking time entry in [4] (mice, 100 mg/kg i.p.) was “showed reduction in only one of the two phases evaluated”. Also, in [4] (mice, 300 mg/kg i.p.), the “reduction of licking-time AUC vs control, acute phase” value is reported as 46% and the “reduction of licking-time AUC vs control, inflammatory phase” value came out at 75%. In series [4] (mice), the “ID50 (dose reducing the nociceptive response by 50% compared to control), acute phase” value came out at 136 mg/kg and the “ID50 (dose reducing the nociceptive response by 50% compared to control), inflammatory phase” value is listed as 113 mg/kg. Also, the “heat hyperalgesia vs Carr/MC” value in series [5] (100 mg/kg i.p.) was “not able to reduce heat hyperalgesia”. For the same molecule, in series [5], the “paw thickness an hour following administration” value is “Neither SPD nor VPA decreased paw thickness”. The ED50 in series [6] (Mus musculus, ip, read-out: ED50 in the writhing test) amounted to 44 mg/kg. Moreover, the “protective index (PI), writhing test” value in [6] is recorded as 8.8. Moreover, the number of writhes entry in series [6] (mice, 50 and 100 mg/kg i.p.) is on record as “significantly reduced the number of writhes”. The “ED50 (antiallodynic, SNL model)” value with rats with SNL neuropathy [10] is listed as 269 mg/kg. The TD50 in the series on mice is listed as 391 mg/kg.

`CC(=O)Oc1ccccc1C(=O)O` [aspirin]: in series [2], the “ED50 in the writhing model” value was 82 to 228 mg/kg.

`COc1ccc2c3c1O[C@H]1[C@@H](O)C=C[C@H]4[C@@H](C2)N(C)CC[C@@]341` [codeine]: the “potency (effective dose)” value in series [11] was 25 to 50 mg/kg.

As for `NCC1(CC(=O)O)CCCCC1` [gabapentin], in the series with rats with SNL neuropathy [10], the “ED50 (antiallodynic, SNL model)” value is reported as 32 mg/kg.

Turning to `CCN(CC)CC(=O)Nc1c(C)cccc1C` [lidocaine, Lidocaine, reference compound], in the series with rat sciatic nerve (1mM, baseline 100%), the “PAR of the first CAP normalized to baseline, phasic stimulation” value was 22.5% and the “PAR of the last CAP normalized to baseline, phasic stimulation” value turned out to be 14.7%.

For the molecule `CN1CC[C@]23c4c5ccc(O)c4O[C@H]2[C@@H](O)C=C[C@H]3[C@H]1C5` [morphine], in series [11], the “potency (effective dose)” value is 5 to 10 mg/kg.

`CN1C(C(=O)Nc2ccccn2)=C(O)c2ccccc2S1(=O)=O` [piroxicam]: in series [2], the “ED50 in the writhing model” value is given as 100 mg/kg.
